# From PubChem
# In the library only some 1.8% were active in any assay of this set; here they are far more common.
# DDE Tn6 FP inh – DD(E)-Tn6 binding inhibition, primary FP screen; P02675; Fibrin DD(E) TRITC-Tn6 fluorescence polarization displacement; inhibition, % at 8.3 µM; 370,000 tested, 0.21% active; AID 720509;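 active means inhibition above a per-campaign cutoff: mean of compounds within control limits plus 3 SD, cut at about 15% in these data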;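 further: 0% = median of all compound wells on the plate and 100% = blocking peptide control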
# Target sequence (P02675 whole entry, looked up): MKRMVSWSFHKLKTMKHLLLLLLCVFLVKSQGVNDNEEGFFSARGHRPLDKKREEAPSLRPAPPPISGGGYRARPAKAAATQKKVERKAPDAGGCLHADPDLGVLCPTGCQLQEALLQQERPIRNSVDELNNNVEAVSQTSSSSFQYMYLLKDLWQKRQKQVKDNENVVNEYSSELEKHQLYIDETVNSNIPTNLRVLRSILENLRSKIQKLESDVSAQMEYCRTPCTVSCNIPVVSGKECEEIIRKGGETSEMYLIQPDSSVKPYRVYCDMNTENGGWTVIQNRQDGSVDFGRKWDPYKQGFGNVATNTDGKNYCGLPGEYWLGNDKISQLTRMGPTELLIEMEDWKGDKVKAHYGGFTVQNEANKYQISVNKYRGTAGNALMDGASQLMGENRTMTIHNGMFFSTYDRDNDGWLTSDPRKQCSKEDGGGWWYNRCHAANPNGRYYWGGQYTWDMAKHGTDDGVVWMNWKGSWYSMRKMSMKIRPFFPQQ
# CAL PDZ FP-1 – inhibitors of human CAL PDZ peptide binding; purified CAL PDZ, TMR-peptide fluorescence polarization, 1 h; inhibition, % at 24.9 µM; 300,000 tested, 0.92% active;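 active means mean inhibition of at least 30% with at least half of replicates also reaching 30%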;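 further: 0% = DMSO neutral control and 100% = excess unlabeled competitor peptide PRC23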
# ARNT-TACC3 inh – disruptors of human ARNT/TACC3 interaction | 390,000 tested, 0.66% active | inhibition, % at 9.99 µM | AID 623870 | AlphaScreen His-ARNT PAS-B/GST-TACC3 binding, luminescence; TACC3 fragment carries E629A point mutation;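 active means mean inhibition of replicates at least 50% and at least half of replicates each reaching 50%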;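 further: 0% = complete ARNT plus TACC3 wells and 100% = ARNT alone without TACC3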
# DDE Tn7 FP inh – DD(E)-Tn7 binding inhibition, primary FP screen; AID 720508; FP displacement of FITC-Tn7 peptide from fibrin DD(E); 0% = median of compound wells per plate; P02675; 370,000 tested, 0.13% active; inhibition, % at 8.3 µM;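 active means inhibition above the mean of compounds falling within the control limits plus 3 SD of them, cut at about 14% in these data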;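 further: 0% = plate median of compound wells and 100% = 10 µM Aha-Tn7 peptide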
#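 system = human fibrin DD(E) protein | quantity = DD(E) 2 µM final | medium = Tris/NaCl/CaCl2 buffer, pH 7.8 | also added = labelled Tn7 tracer, 0.1 µM | compound dosing = single point at 8.3 µM | timing = compound with protein 10 min, then 3 h after probe, room temperature | signal = FP measurement | benchmarks = Aha-Tn7 high control | repeats = one replicate per compound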
# CAL PDZ FP-2 – blocks peptide binding to human CAL PDZ domain; inhibition, % at 20 µM; purified CAL PDZ, TMR-peptide fluorescence polarization, 1 h; 330,000 tested, 0.02% active;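 active means highest replicate inhibition of at least 40%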;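 further: plate controls were DMSO neutral control wells for no effect and unlabeled competitor peptide control wells for full effect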
#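 Material: tagged CAL PDZ domain; buffer or medium: 25 mM sodium phosphate pH 7.4, 150 mM NaCl, TCEP, IgG, Thesit; compound dosing: single point, 20 µM; schedule: 1 h incubation at room temperature before polarization reading; measured by: FP readout, S and P plane fluorescence; read-out basis: percent inhibition from loss of millipolarization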
# GRK2 inh – inhibitors of human GRK2 displacing RNA aptamer. P25098. bead flow cytometry, FAM-aptamer displacement from GRK2. inhibition of aptamer binding, % at 10 µM. 330,000 tested, 0.59% active. AID 488847;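 active means inhibition of aptamer binding above 40%, roughly 3 SD of noise, on plates passing a quality check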;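 further: median bead fluorescence of bound FAM aptamer so fluorescent compounds give negative values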
# Numbers without * were called inactive; . = no result given; + = active, no number.
SMILES,DDE Tn6 FP inh,CAL PDZ FP-1,ARNT-TACC3 inh,DDE Tn7 FP inh,CAL PDZ FP-2,GRK2 inh
COc1cc(NC(=O)c2ccccc2Cl)c2ncccc2c1,-6,-1,8,4,-2,0
CCOc1ccc(Cn2c(=O)sc3ccccc32)cc1OC,-1,66*,22,2,-2,2
Cc1ccc(NC(=O)OCCNC(=O)OC(C)C)cc1,-1,38*,-1,2,0,0
CCN1C=C(Cc2ccccc2C)C2=C(C1)C(c1ccccc1C)C(C#N)=C(N)O2 (stereo not given),6,.,10,2,0,0
CCOC(=O)CNC(=O)CSc1nnc(Cn2cnc3ccccc32)n1C,-2,+,0,-13,-1,0
CN(C1=C(N2CCOCC2)C(=O)c2ccccc2C1=O)c1ccccc1,-1,0,60*,3,0,1
CCN1C(=O)C(CC(=O)Nc2ccc(Br)cc2)N(CCCc2ccccc2)C1=S (stereo not given),-8,-22,0,0,-1,1
O=C(c1ccc(F)cc1F)N1CCC(Oc2cccnc2)CC1,-4,.,.,0,.,.
Cc1ccc(C)c(CSc2nnc(-c3ccccn3)n2N)c1,8,-1,-1,-3,0,1
CCOC(=O)c1[nH]ncc1[C@@H]1C[C@H]2CN(Cc3cccc(Cl)c3)C(=O)[C@]23CCCN13,0,46*,-4,5,-1,3
COc1cc(CN2CCNC(=O)C2CC(=O)NCCCN2CCOCC2)cc(OC)c1 (stereo not given),4,-4,5,6,0,0
CCS(=O)(=O)N[C@H]1C=C[C@H](CC(=O)NC2Cc3ccccc3C2)O[C@H]1CO,.,.,2,.,.,.
Cc1cccc(C(=O)Nc2ccc(C(=O)/C=C/c3ccncc3)cc2)c1,-3,-4,6,7,43*,0
COc1ccc(Nc2nnc(-c3ccc(C(N)=O)cc3)c3ccccc23)cc1,-5,.,51*,-1,0,0
O=C(C[C@H]1CC[C@H]2[C@@H](COC[C@@H](O)CN2S(=O)(=O)c2cccc(F)c2)O1)NCCCN1CCOCC1,.,.,-6,.,.,.
CCn1cc(S(=O)(=O)CC(=O)Nc2ccc(C)cc2)c2ccccc21,-3,53*,5,-4,0,4
COc1cc(/C=N/NC(=O)Cc2ccc(Br)cc2)cc(OC)c1O,-6,-9,-16,3,-1,0
Cc1ccc(NC(=O)C(NC2CCCC2)c2ccccc2)cc1Cl (stereo not given),2,58*,-2,-3,-1,5
O=C(NNC(=S)Nc1ccc(Cl)c(Cl)c1)c1ccccn1,-3,4,75*,6,0,3
Cc1nnc(NN2CCOCC2)[nH]c1=O,-6,14,.,-2,-1,0
COc1ccc(-n2cc(C(=O)c3cc(Cl)ccc3O)cc(C#N)c2=O)cc1,-8,-3,4,-9,-1,1
CNC(=O)Cn1nc(C)c(S(=O)(=O)N2CCOCC2)c1C,8,50*,.,-3,-1,0
Cc1ccc(C)c(S(=O)(=O)N2CCCOC2CNC(=O)C(=O)NCCc2ccco2)c1 (stereo not given),2,69*,-1,6,1,0
c1ccc(-c2nnc(-c3ccccn3)nc2NC2CCCCC2)cc1,11,2,.,8,-4,1
COCCNC(=O)c1cc2c(-c3ccccc3F)nn(C)c2s1,-3,-2,7,6,-2,0
Cc1n[nH]c(=O)nc1N/N=C/c1ccco1,-4,-5,53*,2,-3,1
Cc1ccc(S(=O)(=O)N(C)C[C@@H]2Oc3c(NC(=O)NC4CCCCC4)cccc3C(=O)N([C@H](C)CO)C[C@@H]2C)cc1,.,.,+,.,.,.
COC(=O)c1cc2c(c3c4cc(C)ccc4n(S(=O)(=O)c4ccccc4)c13)C(=O)N(Cc1ccc(C(F)(F)F)cc1)C2,2,.,.,-3,.,.
O=C(N[C@@H](Cc1cccnc1)C(=O)N1CCC[C@H]1C(=O)NCc1ccccc1)c1ccc(Cl)c(Cl)c1,6,.,.,2,.,.
